Assay: Circulation retention / AuNP probe clearance in vivo
Design: species or system athymic nude mice
Details: i.v., within the first hour, normalised to 1 min post-injection, n = 5
Procedure, shortened: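 Male Nu/nu mice, 6-8 weeks old, anaesthetised with Avertin (240 mg/kg i.p.). Dosed i.v. by tail vein with 1 mg probe in 100 μl water, or the equivalent dye-labeled peptide in sterile water. Serum was taken at each time point after euthanasia. 100 μl serum was incubated with DTT (~286 mM final) for 16 h at RT. Q670 read at 644/670 nm. Mean ± s.d., n = 5.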

% of initial administered amount removed from serum: more than 90%
Substance: Q670 (or BHQ2)-(His-Ser-Ser-Lys-Leu-Gln)-Cys [uncomplexed peptide]

From paper PMC2847389 (ACS nano, 2010)
